Data set [1] addresses T1, ATP-dependent translocase ABCB1 (Homo sapiens, UniProt P08183). Nature of the data set: Antiproliferative activity against human MDR1 transfected mouse L5178Y cell line. The class given is functional, cell-based. Conditions: read-out: ID50 (the source's name) (converted).
The target of data set [2] is T1, ATP-dependent translocase ABCB1. Nature of the data set: Reversal of multi-drug resistance in L5178Y cells transfected with human MDR1 as relative fluorescent rhodamine123 activity at 1 ug/mL. The class given is cell-based. Summed up: (§1)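 L5178Y mouse T-cell lymphoma subline carrying the human MDR1 gene, with the parental drug-sensitive line also listed. A larger number of cells was exposed to compound for 30 min. Rhodamine 123 accumulation was read by fluorescence, and P-gp-mediated efflux reversal was expressed as a fluorescence activity ratio.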

Data set [3] has the same target. Nature of the data set: Reversal of multi-drug resistance in L5178Y cells transfected with human MDR1 as relative fluorescent rhodamine123 activity at 0.1 ug/mL. The class given is cell-based. Summed up: as §1

T1 sequence (P08183 whole entry): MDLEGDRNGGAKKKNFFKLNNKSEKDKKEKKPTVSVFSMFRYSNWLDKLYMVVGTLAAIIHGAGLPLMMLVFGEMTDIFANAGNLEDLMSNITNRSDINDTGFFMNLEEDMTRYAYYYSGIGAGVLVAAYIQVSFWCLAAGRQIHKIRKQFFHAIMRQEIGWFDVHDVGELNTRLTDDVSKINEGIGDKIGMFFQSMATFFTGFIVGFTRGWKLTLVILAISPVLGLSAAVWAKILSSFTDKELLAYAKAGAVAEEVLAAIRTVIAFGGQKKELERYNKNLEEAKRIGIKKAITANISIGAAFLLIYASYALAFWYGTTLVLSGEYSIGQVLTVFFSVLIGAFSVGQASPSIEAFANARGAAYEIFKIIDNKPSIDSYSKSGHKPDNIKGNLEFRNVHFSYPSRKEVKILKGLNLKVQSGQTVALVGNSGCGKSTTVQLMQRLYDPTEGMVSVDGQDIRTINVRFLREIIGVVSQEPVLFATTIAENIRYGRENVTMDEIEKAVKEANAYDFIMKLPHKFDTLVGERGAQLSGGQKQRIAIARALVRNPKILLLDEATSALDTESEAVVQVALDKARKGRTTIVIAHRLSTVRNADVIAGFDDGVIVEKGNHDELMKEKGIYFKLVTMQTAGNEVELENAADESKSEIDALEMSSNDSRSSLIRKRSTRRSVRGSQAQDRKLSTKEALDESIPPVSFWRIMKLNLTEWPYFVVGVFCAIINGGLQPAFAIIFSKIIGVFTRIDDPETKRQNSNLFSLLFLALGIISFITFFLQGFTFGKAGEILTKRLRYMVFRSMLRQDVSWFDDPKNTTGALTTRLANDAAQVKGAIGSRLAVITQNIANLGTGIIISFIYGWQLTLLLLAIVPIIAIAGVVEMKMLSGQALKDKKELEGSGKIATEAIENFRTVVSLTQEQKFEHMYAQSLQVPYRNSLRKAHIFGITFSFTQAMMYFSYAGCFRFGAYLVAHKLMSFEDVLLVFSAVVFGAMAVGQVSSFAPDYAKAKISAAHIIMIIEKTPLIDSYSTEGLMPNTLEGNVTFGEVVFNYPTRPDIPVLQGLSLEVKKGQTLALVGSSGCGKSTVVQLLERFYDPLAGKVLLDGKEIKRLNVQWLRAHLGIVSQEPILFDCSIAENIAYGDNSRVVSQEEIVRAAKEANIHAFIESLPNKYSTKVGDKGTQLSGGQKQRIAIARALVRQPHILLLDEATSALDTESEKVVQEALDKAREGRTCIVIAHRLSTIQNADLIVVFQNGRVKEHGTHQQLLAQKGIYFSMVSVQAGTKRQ

For the molecule `COc1ccc(CCN(C)CC#CCN2C(=O)C3C4c5ccccc5C(c5ccccc54)C3C2=O)cc1OC` (centres undefined), the GI50 in data set [1] is 2.55 µM. Also, the values for the Ratio in data set [2] and in data set [3] were 89.35 and 2.65, respectively.
Taken in the same sequence, the figures for `COc1ccc(CCN(C)CCN2C(=O)C3C4c5ccccc5C(c5ccccc54)C3C2=O)cc1OC` (centres undefined) were 4.23 µM, 47.85 and 2.76.
The like results for `COc1ccc(CCN(C)CCCN2C(=O)C3C4c5ccccc5C(c5ccccc54)C3C2=O)cc1OC` (centres undefined) were, in that order, 5.72 µM, 28.62 and 7.91.

Source of the values: ChEMBL document CHEMBL1147796, “New potent P-glycoprotein inhibitors carrying a polycyclic scaffold” (J Med Chem, 2006).
